CHRM4 agonist: agonists of human muscarinic M4 receptor (CHRM4). P08173. CHO-K1 hM4/Gqi5, Fluo-8 calcium fluorescence; vehicle 0%, full acetylcholine response 100%. activation, % at 3 µM. 360,000 compounds, 0.14% hits;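 active means activation above the run mean over all test wells plus 3 SD, cut at about 32% in these data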;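 further: peak over basal fluorescence ratio per well then scaled between controls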
M5 antag: antagonists of human muscarinic M5 receptor (CHRM5); P08912; CHO-hM5 cells, Fluo-8 calcium fluorescence, ACh EC80; inhibition, % at 3 µM; 360,000 compounds, 0.59% hits; AID 624040;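 active means inhibition above a per-plate cutoff, the mean of that plate's test compounds plus 3 SD, cut at about 27% in these data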
Target sequence (P08912 whole entry, looked up): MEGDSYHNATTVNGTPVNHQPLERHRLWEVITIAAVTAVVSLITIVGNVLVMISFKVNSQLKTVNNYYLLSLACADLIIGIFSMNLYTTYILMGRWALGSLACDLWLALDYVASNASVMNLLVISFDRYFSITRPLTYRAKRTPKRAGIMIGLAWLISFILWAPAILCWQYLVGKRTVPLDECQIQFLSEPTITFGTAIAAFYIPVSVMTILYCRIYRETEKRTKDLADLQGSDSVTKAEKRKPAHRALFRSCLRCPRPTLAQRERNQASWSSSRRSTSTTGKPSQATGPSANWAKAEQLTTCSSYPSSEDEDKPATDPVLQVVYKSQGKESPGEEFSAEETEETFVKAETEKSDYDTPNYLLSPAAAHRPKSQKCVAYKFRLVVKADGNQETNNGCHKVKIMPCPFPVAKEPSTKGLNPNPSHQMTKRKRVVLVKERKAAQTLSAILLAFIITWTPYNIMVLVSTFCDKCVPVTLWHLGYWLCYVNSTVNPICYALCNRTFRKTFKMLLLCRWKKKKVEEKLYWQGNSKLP
CHRM4 antagonist: CHRM4 antagonism in calcium assay. inhibition, % at 3 µM. CHO-hM4 cells, ACh EC80, Fluo-8 calcium fluorescence. 360,000 compounds, 0.73% hits;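 active means inhibition above its plate's cutoff, the mean inhibition of sample wells plus 3 SD, cut at about 27% in these data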
M4 PAM: CHRM4 positive allosteric modulation. P08173. CHO-K1 hM4/Gqi5, Fluo-8 calcium fluorescence, ACh EC20; 0% = ACh EC20, 100% = maximal ACh. activation, % at 3 µM. 360,000 compounds, 0.4% hits;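 active means activation above its plate's cutoff, the mean activation of sample wells plus 3 SD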
M5 ag: agonists of human muscarinic M5 receptor (CHRM5). P08912. CHO-K1 hM5 cells, Fluo-8 calcium fluorescence; 0% DMSO wells, 100% maximal acetylcholine response. activation, % at 3 µM. 360,000 compounds, 0.19% hits. AID 624037;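 active means activation above the run's mean over test compounds plus 3 SD, cut at about 23% in these data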;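 further: signal is peak over basal fluorescence ratio across the kinetic read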
CHRM5 PAM: positive allosteric modulators of human muscarinic M5 receptor | P08912 | CHO-K1 hM5, Fluo-8 calcium, ACh EC20 PAM; 0% = ACh EC20, 100% = ACh EC100 | activation, % at 3 µM | 360,000 compounds, 0.3% hits;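 active means activation above the run cutoff, the mean activation of all test compounds plus 3 SD, cut at about 18% in these data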
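Assay system: CHO-K1 hM5 cells / Incubation: Fluo-8 loading 80 min at 37 °C plus 30 min room temperature / Technique: Fluo-8 calcium dye fluorescence, kinetic read / Repeats: single replicate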
Hits are given with their value; - = inactive; ! = not active in a repeat. In the library only some 1.8% were active in any assay of this set; here they are far more common.

SMILES | CHRM4 agonist | M5 antag | CHRM4 antagonist | M4 PAM | M5 ag | CHRM5 PAM
O=C(NCc1ccc(F)cc1)NC(=O)c1ccc(Cl)cc1 | - | - | - | - | - | -
Brc1ccc(C2=CC(c3cccs3)n3ncnc3N2)cc1 (stereo unspecified) | 37 | - | - | - | 27 | -
CCOC(=O)CSc1nnc(CNC(=O)c2ccc([N+](=O)[O-])cc2)n1C | - | - | - | - | - | 22
O=C(COC(=O)C1CCC(=O)N1)Nc1ccc(Oc2ccccc2)cc1 (stereo unspecified) | - | - | - | - | - | -
CCN(CC)CCCN(C(=O)c1ccc(OC)cc1)c1nc(-c2ccc(OC)cc2)cs1 | - | - | 29 | 49 | - | -
CCOC(=O)C1CCN(CC(=O)Nc2cc(S(=O)(=O)N3CCCCC3)ccc2Cl)CC1 | - | - | - | - | - | -
CCCNC(=O)C1(C)CCCN(Cc2ccccc2C#N)C1 (stereo unspecified) | - | - | - | - | - | -
C[N+]1(C)CCCC(OC(=O)C(O)(c2ccccc2)c2ccccc2)C1 (stereo unspecified) | - | 98.9 | 98.6 | - | - | -
O=C(COc1ccccc1)NC1CCCCC1 | - | - | - | - | - | -
O=C(CSc1ncn[nH]1)N/N=C/c1ccc(C(F)(F)F)cc1 | - | - | - | - | - | -
CCOc1ccc(S(=O)(=O)N2CCC(C(=O)NCc3ccco3)CC2)cc1C | - | - | - | - | - | -
CCN1/C(=C/c2ccc3cc(C)ccc3[n+]2CC)Sc2ccccc21 | - | 60.1 | 33.2 | - | 24.2 | -
CCOC(=O)N1CCN(CC(=O)N2c3ccccc3Sc3ccccc32)CC1 | - | - | - | - | - | -
O=C(Nc1cccc(Oc2ccccc2)c1)c1ccc(-n2cncn2)c2ccoc12 | - | - | - | - | - | -
COCC(=O)N(Cc1cc2ccc(C)cc2[nH]c1=O)c1cccc(C)c1 | - | - | - | - | - | -
CN(C)S(=O)(=O)n1cc(/C=C(\NC(=O)c2ccccc2Cl)C(=O)N2CCCC2)c2ccccc21 | - | - | - | - | - | -
O=C(N/N=C\c1c(O)ccc2ccccc12)c1ccc(O)cc1 | - | - | - | - | - | -
O=C(OCCN1CCCCC1)c1ccccc1Br | - | - | - | - | - | -
COc1cc(/C=N/NC(=O)C2=NNC(=O)C2C)ccc1O (stereo unspecified) | - | - | - | - | - | -
CC1CCC2(CC1)NC(=O)N(CC(=O)N1c3ccccc3CC1C)C2=O (stereo unspecified) | - | - | - | - | - | -
C/C(=N\N=C(N)N)c1ccc(Cl)c(Cl)c1 | - | - | - | - | - | -
CNc1cc(C)nc(N2CCOCC2)n1 | - | 29 | - | - | - | -
COc1ccc(S(=O)(=O)N(C)CC(=O)N2CCC(C(N)=O)CC2)cc1Cl | - | - | - | - | - | -
Cc1cc(C)nc(/N=C(\N)Nc2ccc(SC(F)F)cc2)n1 | 96 | - | 55 | - | 35 | -
Cc1ccc2c(c1)NC(=O)C(CC(=O)Nc1ccc(CN3CCC(C)CC3)cc1)O2 (stereo unspecified) | - | 71 | 99 | - | - | -
SMILES | CHRM4 agonist | M5 antag | CHRM4 antagonist | M4 PAM | M5 ag | CHRM5 PAM
COc1cccc(CNS(=O)(=O)c2ccc3c(c2)C(C)(C)C(=O)N3C)c1 | - | - | - | - | - | -
COc1cc(NS(=O)(=O)c2ccc(-n3cccn3)cc2)cc(OC)c1 | - | - | - | - | - | -
Cc1cccc(C(=O)NC(=S)NNC(=O)Cc2ccccc2)c1 | - | - | - | - | - | -
Cc1cc([N+](=O)[O-])nn1CCC(=O)Nc1nccs1 | - | - | - | - | - | 18
O=C1C=CC(=O)N1c1ccc2c(c1)Cc1cc(F)ccc1-2 | - | - | 37.4 | - | - | -
S=C1NC[C@H](Cc2ccccc2)N1CCCCC1CCCCC1 | - | - | - | - | - | -
CCc1ccc(-c2cc3c(=O)n(CC(=O)NCCCN4CCC(Cc5ccccc5)CC4)nc(C)n3n2)cc1 | - | - | 39.7 | - | - | -
O=C(CN1CCCC1)N1c2ccccc2Sc2ccc(Cl)cc21 | - | 96 | 94 | - | - | -
CCOCc1nnc(NC(=O)c2cc(OC)c(OC)cc2[N+](=O)[O-])s1 | - | - | - | 22 | - | -
CSc1ccc2c(c1)C(N1CCN(C)CC1)Cc1ccc(F)cc1S2 (stereo unspecified) | - | 29 | 43 | - | - | -
COc1cccc(C(C(=O)NC2CCCC2)N(C(=O)c2ccco2)C2CC2)c1OC (stereo unspecified) | - | - | - | - | - | -
Cc1ccc(NN2C(=O)C=C(c3ccc(Cl)cc3)C2=O)cc1 | - | - | 70.4 | - | - | -
O=C(Nc1ccccc1N1CCOCC1)c1cc(Br)c(Br)s1 | - | - | - | - | - | -
NC(=O)c1nc(C(=O)N2CCN(c3ccccc3)CC2)c2ccccc2n1 | - | - | - | - | - | 20
CCOC(=O)c1ccc(N2CN(CCc3ccccc3)CNC2=S)cc1 | - | - | - | - | - | -
Clc1cccc(Oc2cnc3ccccc3n2)c1 | - | - | - | 30 | - | -
Cc1ccc(S(=O)(=O)N2CCCOC2CNC(=O)C(=O)NCc2ccco2)cc1 (stereo unspecified) | - | - | - | - | - | -
O=S(=O)(/C(=C\c1ccc(C(F)(F)F)cc1)c1nc2ccccc2[nH]1)c1ccccc1 | - | - | 44.1 | - | - | -
CCN(CC)C(=O)c1cccc(-c2csc(C(C)(NC(C)=O)c3ccc(OC)cc3)n2)c1 (stereo unspecified) | - | - | - | - | - | -
CC1C(=O)NN=C1C(=O)N/N=C\c1ccc(O)cc1O (stereo unspecified) | - | - | - | 29 | - | -
Cc1ccc(S(=O)(=O)N2CCOC2CNC(=O)C(=O)NCC(C)C)cc1 (stereo unspecified) | - | - | - | 22 | - | -
O=C1/C(=C/c2ccc(N3CCCC3)cc2)NC(=S)N1C1CC1 | 46 | 54 | 36 | - | 69 | -
CN1C(=O)c2c(C(=O)Nc3ccc(Oc4ccncc4)cc3)[nH]c(-c3ccccc3)c2C1=O | - | - | - | - | - | -
CC(NC(=O)c1ccc(NC(=O)CC2SC(N3CCCC3)=NC2=O)cc1)c1ccc(F)cc1 (stereo unspecified) | - | - | - | - | - | -

Screens: PubChem BioAssay, The Scripps Research Institute Molecular Screening Center
